In ChEMBL document CHEMBL4330096, “Discovery of potent and selective 5-azaindazole inhibitors of leucine-rich repeat kinase 2 (LRRK2) - Part 1” (Bioorg Med Chem Lett, 2019):

Tests used:
[1] = molecular target: Serine/threonine-protein kinase N2 (Homo sapiens) (UniProt Q16513); assay: Inhibition of PRK2 (unknown origin) at 1 uM relative to control
Summary of the method: (§1)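 Single-concentration screen of each compound against a 59-protein-kinase panel, run at 10 µM or 1 µM. Activity relative to control is shown as a heat map across the panel.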

[2] = molecular target: Dual specificity mitogen-activated protein kinase kinase 1 (Homo sapiens) (UniProt Q02750); assay: Inhibition of MKK1 (unknown origin) at 1 uM relative to control; summary of the method: as §1
[3] = molecular target: Serine/threonine-protein kinase PAK 4 (Homo sapiens) (UniProt O96013); assay: Inhibition of PAK4 (unknown origin) at 1 uM relative to control; summary of the method: as §1
[4] = molecular target: Maternal embryonic leucine zipper kinase (Homo sapiens) (UniProt Q14680); assay: Inhibition of MELK (unknown origin) at 1 uM relative to control; summary of the method: as §1
[5] = molecular target: T1, Serine/threonine-protein kinase BRSK2 (Homo sapiens) (UniProt Q8IWQ3); assay: Inhibition of BRSK2 (unknown origin) at 1 uM relative to control
T1 sequence (whole entry): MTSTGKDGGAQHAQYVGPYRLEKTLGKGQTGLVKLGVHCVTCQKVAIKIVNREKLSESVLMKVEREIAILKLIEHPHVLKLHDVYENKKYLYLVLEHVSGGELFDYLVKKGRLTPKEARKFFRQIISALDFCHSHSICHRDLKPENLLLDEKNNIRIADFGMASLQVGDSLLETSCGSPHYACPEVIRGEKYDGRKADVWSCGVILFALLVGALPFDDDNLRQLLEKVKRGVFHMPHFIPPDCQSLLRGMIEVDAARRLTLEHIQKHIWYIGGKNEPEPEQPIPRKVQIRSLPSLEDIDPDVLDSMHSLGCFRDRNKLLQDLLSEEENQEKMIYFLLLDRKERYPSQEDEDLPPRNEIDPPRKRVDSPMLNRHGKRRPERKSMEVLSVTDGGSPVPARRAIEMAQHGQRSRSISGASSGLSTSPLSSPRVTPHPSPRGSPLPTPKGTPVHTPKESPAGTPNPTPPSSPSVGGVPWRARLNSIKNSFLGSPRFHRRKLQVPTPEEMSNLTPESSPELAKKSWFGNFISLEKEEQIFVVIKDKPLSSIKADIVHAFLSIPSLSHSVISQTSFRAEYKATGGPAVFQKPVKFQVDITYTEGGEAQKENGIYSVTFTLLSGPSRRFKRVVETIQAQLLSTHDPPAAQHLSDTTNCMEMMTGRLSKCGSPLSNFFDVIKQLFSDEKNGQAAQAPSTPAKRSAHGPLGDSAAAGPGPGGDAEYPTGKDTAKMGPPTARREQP
Summary of the method: (§2)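 Single-point screen of each compound against a panel of 59 protein kinases, at 1 or 10 μM. The panel data are also summarised as a rescaled geometric mean selectivity score.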

[6] = molecular target: T2, Ephrin type-B receptor 3 (Homo sapiens) (UniProt P54753); assay: Inhibition of EPHB3 (unknown origin) at 1 uM relative to control; summary of the method: as §2
T2 sequence (whole entry): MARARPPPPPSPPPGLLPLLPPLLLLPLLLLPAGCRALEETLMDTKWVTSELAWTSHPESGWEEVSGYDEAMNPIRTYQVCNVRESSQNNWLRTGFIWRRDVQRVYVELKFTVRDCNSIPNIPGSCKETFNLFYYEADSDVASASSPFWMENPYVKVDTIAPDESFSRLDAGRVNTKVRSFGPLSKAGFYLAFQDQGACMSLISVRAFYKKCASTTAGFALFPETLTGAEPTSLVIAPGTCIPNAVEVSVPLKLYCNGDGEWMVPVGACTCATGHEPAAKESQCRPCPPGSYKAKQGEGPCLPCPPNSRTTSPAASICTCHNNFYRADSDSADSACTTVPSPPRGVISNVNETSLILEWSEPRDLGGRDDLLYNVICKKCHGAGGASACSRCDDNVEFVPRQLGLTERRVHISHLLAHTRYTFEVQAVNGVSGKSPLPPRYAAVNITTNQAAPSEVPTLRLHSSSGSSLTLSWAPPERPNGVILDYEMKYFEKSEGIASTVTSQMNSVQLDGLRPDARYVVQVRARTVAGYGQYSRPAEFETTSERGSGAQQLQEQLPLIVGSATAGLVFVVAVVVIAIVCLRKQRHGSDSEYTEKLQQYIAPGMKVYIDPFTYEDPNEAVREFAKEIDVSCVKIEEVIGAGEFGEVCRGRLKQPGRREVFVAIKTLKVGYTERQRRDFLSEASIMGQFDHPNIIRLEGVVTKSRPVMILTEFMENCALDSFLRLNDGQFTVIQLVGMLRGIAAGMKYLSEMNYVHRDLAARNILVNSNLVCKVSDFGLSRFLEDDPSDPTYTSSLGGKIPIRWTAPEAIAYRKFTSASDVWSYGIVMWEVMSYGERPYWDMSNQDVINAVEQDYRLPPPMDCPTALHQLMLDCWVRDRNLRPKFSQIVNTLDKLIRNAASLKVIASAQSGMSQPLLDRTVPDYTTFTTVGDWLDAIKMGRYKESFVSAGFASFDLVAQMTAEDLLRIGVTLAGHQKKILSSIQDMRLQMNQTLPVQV

[7] = molecular target: Rho-associated protein kinase 2 (Homo sapiens) (UniProt O75116); assay: Inhibition of ROCK2 (unknown origin) at 1 uM relative to control; summary of the method: as §1
[8] = molecular target: T3, Eukaryotic elongation factor 2 kinase (Homo sapiens) (UniProt O00418); assay: Inhibition of EF2K (unknown origin) at 1 uM relative to control; summary of the method: as §2
T3 sequence (whole entry): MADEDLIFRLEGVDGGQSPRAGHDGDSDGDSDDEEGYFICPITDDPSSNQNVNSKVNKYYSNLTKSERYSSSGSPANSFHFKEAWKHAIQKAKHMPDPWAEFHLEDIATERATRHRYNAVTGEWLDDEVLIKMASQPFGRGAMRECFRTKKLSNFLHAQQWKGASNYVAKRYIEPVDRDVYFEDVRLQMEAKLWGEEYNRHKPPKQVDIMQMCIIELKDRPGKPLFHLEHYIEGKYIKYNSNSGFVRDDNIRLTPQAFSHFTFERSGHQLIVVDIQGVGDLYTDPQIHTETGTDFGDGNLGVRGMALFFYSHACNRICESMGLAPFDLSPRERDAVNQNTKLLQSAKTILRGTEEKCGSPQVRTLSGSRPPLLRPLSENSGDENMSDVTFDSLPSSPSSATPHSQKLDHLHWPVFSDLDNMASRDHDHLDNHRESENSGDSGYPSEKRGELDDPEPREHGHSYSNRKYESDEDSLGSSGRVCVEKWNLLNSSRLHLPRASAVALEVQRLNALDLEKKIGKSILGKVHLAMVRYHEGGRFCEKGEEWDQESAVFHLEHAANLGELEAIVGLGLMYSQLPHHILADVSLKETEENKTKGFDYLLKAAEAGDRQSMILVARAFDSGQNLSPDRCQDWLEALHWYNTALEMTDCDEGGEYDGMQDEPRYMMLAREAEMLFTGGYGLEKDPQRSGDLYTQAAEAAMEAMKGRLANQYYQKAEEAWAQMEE

[9] = molecular target: Serine/threonine-protein kinase 26 (Homo sapiens) (UniProt Q9P289); assay: Inhibition of MST4 (unknown origin) at 1 uM relative to control; summary of the method: as §1
Serine/threonine-protein kinase 26 (Homo sapiens), sequence (Q9P289 2-416 limits assumed): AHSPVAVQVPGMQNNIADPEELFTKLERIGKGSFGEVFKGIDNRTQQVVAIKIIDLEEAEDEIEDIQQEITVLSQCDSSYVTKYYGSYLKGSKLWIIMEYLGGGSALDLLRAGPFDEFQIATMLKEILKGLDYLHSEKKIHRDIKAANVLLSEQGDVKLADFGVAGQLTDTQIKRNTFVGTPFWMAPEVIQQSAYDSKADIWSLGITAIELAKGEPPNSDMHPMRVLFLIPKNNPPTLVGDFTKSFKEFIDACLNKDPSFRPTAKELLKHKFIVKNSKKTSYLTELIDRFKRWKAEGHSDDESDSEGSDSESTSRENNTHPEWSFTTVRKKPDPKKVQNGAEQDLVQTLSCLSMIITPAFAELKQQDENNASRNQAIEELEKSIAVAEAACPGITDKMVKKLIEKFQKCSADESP

Maternal embryonic leucine zipper kinase (Homo sapiens), sequence (Q14680 whole entry, looked up): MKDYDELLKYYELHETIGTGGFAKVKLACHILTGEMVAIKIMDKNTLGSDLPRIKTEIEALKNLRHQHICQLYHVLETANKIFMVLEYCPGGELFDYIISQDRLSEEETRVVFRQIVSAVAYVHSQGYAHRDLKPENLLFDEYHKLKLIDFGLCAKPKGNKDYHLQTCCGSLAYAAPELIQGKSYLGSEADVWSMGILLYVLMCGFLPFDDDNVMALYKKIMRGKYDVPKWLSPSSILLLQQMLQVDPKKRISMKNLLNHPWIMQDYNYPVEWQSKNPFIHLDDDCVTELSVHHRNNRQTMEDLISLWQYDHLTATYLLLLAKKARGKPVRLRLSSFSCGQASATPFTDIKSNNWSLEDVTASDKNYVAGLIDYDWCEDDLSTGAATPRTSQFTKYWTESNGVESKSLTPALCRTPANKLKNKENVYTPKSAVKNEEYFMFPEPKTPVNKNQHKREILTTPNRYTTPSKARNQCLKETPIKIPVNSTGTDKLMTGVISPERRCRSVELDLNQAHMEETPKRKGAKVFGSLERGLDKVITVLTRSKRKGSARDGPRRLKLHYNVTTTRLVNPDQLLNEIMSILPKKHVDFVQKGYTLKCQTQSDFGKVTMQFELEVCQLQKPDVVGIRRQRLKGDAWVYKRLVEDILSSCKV
Serine/threonine-protein kinase PAK 4 (Homo sapiens), sequence (O96013 whole entry, looked up): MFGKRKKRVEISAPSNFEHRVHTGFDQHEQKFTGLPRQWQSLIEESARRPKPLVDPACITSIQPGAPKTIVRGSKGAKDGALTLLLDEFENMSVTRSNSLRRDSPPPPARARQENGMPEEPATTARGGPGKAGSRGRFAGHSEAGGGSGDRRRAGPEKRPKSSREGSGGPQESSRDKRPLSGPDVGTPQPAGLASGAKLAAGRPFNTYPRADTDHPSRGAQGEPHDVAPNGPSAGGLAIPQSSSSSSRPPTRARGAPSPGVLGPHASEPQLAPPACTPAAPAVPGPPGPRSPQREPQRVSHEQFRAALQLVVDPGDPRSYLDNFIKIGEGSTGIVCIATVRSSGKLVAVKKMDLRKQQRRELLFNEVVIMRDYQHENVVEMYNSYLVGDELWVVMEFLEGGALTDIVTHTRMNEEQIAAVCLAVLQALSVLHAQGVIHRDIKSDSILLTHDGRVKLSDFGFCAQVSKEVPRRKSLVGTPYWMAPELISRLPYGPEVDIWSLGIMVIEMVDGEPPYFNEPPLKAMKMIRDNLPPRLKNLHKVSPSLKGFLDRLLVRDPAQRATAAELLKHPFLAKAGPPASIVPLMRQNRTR
Rho-associated protein kinase 2 (Homo sapiens), sequence (O75116 whole entry, looked up): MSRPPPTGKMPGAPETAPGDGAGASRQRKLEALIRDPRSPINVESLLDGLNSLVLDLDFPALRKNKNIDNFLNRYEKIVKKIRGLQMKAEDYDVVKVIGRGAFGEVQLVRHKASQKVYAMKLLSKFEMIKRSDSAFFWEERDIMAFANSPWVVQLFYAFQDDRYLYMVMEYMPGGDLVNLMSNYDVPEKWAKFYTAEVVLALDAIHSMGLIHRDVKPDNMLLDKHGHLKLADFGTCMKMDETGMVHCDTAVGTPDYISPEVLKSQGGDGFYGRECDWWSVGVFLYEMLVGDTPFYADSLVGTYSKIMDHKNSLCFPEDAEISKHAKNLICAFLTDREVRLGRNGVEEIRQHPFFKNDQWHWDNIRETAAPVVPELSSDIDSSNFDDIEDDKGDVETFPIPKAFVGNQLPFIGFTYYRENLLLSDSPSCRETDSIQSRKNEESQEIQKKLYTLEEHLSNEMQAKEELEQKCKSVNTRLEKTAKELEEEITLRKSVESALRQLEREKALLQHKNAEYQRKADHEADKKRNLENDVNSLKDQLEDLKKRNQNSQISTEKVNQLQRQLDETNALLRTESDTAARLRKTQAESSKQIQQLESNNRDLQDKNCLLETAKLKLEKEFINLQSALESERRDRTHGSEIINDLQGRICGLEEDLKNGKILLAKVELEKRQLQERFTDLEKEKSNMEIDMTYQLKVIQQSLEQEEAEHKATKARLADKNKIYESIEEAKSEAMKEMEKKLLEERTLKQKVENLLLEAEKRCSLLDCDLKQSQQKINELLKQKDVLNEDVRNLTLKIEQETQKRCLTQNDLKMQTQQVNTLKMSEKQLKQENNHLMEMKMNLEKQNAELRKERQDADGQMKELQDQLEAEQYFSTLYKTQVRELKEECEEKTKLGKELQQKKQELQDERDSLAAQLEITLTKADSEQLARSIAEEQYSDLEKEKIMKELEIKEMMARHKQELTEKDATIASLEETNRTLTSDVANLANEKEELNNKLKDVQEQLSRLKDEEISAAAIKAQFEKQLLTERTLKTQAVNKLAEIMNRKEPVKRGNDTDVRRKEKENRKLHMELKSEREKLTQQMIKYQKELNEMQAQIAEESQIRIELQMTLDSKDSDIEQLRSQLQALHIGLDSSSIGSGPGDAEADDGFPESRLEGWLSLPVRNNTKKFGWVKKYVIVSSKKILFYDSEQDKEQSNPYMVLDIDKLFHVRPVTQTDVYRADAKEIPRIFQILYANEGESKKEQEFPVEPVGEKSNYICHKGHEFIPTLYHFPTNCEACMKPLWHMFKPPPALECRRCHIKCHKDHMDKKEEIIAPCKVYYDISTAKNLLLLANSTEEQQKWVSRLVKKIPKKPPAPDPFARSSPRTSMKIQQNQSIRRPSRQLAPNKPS
Dual specificity mitogen-activated protein kinase kinase 1 (Homo sapiens), sequence (Q02750 whole entry): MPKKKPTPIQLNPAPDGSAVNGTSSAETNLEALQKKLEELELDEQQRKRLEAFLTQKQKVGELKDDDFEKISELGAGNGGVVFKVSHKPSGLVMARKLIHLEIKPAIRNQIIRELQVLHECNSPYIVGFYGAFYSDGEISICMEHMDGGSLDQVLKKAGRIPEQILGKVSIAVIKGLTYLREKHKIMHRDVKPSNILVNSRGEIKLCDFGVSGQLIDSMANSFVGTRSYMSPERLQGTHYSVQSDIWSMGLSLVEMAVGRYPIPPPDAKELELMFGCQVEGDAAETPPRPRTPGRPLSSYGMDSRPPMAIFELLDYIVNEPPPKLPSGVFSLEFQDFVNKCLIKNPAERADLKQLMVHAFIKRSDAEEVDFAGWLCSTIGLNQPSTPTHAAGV
Serine/threonine-protein kinase N2 (Homo sapiens), sequence (Q16513 whole entry, looked up): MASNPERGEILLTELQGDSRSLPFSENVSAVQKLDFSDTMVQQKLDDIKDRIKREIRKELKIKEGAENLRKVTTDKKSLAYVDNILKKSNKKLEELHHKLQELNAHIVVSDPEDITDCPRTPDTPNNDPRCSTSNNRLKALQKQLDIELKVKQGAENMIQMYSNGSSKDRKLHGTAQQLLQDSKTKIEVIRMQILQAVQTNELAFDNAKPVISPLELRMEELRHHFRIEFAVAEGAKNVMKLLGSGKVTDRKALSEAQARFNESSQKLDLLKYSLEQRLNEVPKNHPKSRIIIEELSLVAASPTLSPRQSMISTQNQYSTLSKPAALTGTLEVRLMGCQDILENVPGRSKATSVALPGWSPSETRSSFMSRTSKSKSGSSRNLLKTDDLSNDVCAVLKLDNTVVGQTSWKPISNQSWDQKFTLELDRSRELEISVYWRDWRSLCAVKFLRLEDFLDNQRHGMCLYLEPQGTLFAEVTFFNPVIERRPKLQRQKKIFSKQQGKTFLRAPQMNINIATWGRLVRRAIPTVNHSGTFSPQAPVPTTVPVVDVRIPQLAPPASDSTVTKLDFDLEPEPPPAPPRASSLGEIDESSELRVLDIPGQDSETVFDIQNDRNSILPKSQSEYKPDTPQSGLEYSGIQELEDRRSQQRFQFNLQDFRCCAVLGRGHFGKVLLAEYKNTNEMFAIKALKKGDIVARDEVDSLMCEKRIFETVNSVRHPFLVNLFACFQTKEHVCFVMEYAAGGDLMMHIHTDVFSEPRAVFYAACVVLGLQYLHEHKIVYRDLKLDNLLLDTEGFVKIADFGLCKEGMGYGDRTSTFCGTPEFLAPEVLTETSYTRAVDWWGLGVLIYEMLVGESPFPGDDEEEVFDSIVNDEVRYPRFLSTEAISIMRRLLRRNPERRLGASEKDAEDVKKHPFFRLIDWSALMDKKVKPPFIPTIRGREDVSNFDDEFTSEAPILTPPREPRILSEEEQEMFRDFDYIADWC

| Compound | inhibition [1] [%] | inhibition [2] [%] | inhibition [3] [%] | inhibition [4] [%] | inhibition [5] [%] | inhibition [6] [%] | inhibition [7] [%] | inhibition [8] [%] | inhibition [9] [%] |
| --- | --- | --- | --- | --- | --- | --- | --- | --- | --- |
| CC(C)n1cc(-c2n[nH]c3ccnc(OC4CCOCC4)c23)cn1 | 24 | 57 | 46 | 84 | 19 | 0 | 28 | 0 | 47 |
| c1cc(-c2n[nH]c3ccnc(OC4CCOCC4)c23)cc(N2CCOCC2)n1 | 0 | 7 | 0 | 79 | 0 | 0 | 0 | 9 | 3 |
